Compound activity from PubChem BioAssay.
CHOP inhibitor: inhibitors of CHOP induction in ER stress response. 220,000 compounds, 3.8% hits. AID 2732. CHO-K1 CHOP-promoter luciferase, tunicamycin-induced, 15-18 h. inhibition, % at 10 µM;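 active means compounds that reduced the stress-induced luciferase reporter signal by more than about 70% of percent inhibition, limit read from the data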
697 NFkB inh: inhibitors of the PMA/ionomycin-induced NF-kB reporter in 697 B cells; 697 B-cell NF-kB luciferase reporter, 16 h; inhibition, % at 4 µM; 330,000 compounds, 0.33% hits; in the data active means inhibition above about 35%
Jurkat NFkB inh: lowers PMA/ionomycin-induced NF-kB signal in Jurkat cells; PMA/ionomycin-induced NF-kB luciferase reporter, luminescence; inhibition, % at 4 µM; 330,000 compounds, 0.53% hits; in the data active means inhibition above about 50%
Gli-Sufu antag: blocks Gli-Sufu signaling in a luciferase reporter; 340,000 compounds, 0.74% hits; Sufu-KO-LIGHT fibroblasts, Gli luciferase reporter luminescence; AID 588413; inhibition, % at 5 µM;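 active means inhibition above about 55%, limit read from the data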
CHOP UPR activ: activators of apoptotic arm of unfolded protein response (CHOP). CHO-CHOP luciferase reporter, UPR activation, luminescence; percent of tunicamycin response over DMSO baseline. 330,000 compounds, 0.34% hits. activation, % at 10 µM;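 active means at 10 µM dose, activation of 40% or more, normalized to positive control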
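Dosing – one dose, 10 µM in 0.5% DMSO · System – CHO-CHOP cells, stable luciferase reporter of PERK-eIF2a-CHOP signalling · Input – 500 cells/well · Control set – tunicamycin 10 µg/mL final as positive, DMSO-only wells as negative · Timing – 6 h compound treatment, 37 °C · Measure – % activation vs tunicamycin · Technique – luminescence read with Steady-Glo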
UPR XBP1 act: activators of adaptive arm of unfolded protein response (XBP1); CHO-XBP1 luciferase reporter, IRE1-XBP1 UPR activation, luminescence; percent of tunicamycin response, DMSO as zero; activation, % at 20 µM; 330,000 compounds, 0.33% hits;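 active means versus positive control, 20 µM dose yields 30% or more activation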
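Material: CHO cell line with stable XBP1 luciferase reporter; schedule: 16-18 h cell attachment at 37 °C, then 6 h compound exposure; signal: glow luminescence from Steady-Glo reagent; medium: serum-containing F12 medium, 10% FBS; benchmarks: tunicamycin 10 µg/mL and vehicle-only wells; read-out: percent activation relative to tunicamycin reference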
Gli antag conf: confirmation of Gli-SUFU pathway antagonists. shares compounds with Gli-Sufu antag. Sufu-KO-LIGHT cells, Gli luciferase reporter, luminescence. inhibition, % at 5 µM. 2,500 compounds, 40% hits. AID 602428;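 active means mean inhibition at 5 µM reaching about 45%, limit read from the data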
Gli cytotox: cytotoxic in Gli-SUFU antagonist counter-screen | cytotoxicity, % at 5 µM | Sufu-KO-LIGHT cells cytotoxicity, ATP luminescence | 2,500 compounds, 32% hits | shares compounds with Gli-Sufu antag;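 active means mean cytotoxicity at 5 µM above about 25%, limit read from the data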;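 further: cells exposed to compound overnight for roughly 16 to 18 hours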
Wnt3a cs: Wnt3a reporter inhibition counter-screen | inhibition, % at 6.25 µM | Wnt-LIGHT cells, Wnt3a-driven luciferase reporter, luminescence | shares compounds with Gli-Sufu antag | 2,500 compounds, 20% hits | AID 651995;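 active means mean inhibition above about 25%, limit read from the data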
Numbers stand for hits; n = inactive; x = no result given. Only some compounds are listed: those with a hit (about 3.9% of all), similar ones and a draw of the others.

SMILES	CHOP inhibitor	697 NFkB inh	Jurkat NFkB inh	Gli-Sufu antag	CHOP UPR activ	UPR XBP1 act	Gli antag conf	Gli cytotox	Wnt3a cs
COc1ccc(N(CC(=O)Nc2ccc(C)cc2)S(=O)(=O)c2c(C)noc2C)cc1	x	n	n	n	n	n	x	x	x
Cc1cc(C)c(OCC(=O)OC(C)C(=O)N2CCc3ccccc32)c(C)c1 (stereo not drawn)	x	n	n	n	n	n	x	x	x
c1ccc(Cn2c(-c3ccccc3)c[n+]3c2SCCC3)cc1	n	n	n	70	n	n	67	37	n
CNc1nc(NCc2ccccc2)c2ccccc2n1	x	n	n	57	n	n	n	n	n
COc1ccc(OC)c(N2C(=NC(=O)C3CCCCC3)SC3CS(=O)(=O)CC32)c1 (stereo not drawn)	x	n	n	n	n	n	x	x	x
O=C(C[n+]1cc(-c2ccccc2)n2c1CCCCC2)c1ccc(Cl)cc1	n	n	n	58.0	n	n	49.1	n	n
CCOc1ccc(S(=O)(=O)N2CCC(C(=O)NC3CCCC3)CC2)cc1	x	n	n	n	n	n	x	x	x
O=C(/C=C\Nc1ccc2c(c1)OCO2)c1cccs1	n	n	n	n	n	n	x	x	x
O=C(/C=C/c1cccc2ccccc12)c1ccncc1	n	x	x	n	x	x	47	37	n
C=C(C)COc1ccc2c(C)c(CCC(=O)N3C[C@H]4C[C@@H](C3)c3cccc(=O)n3C4)c(=O)oc2c1	x	n	n	n	n	n	x	x	x
COc1ccccc1OCc1nn[nH]n1	x	n	n	n	n	n	x	x	x
Cc1ccc2nc(SCC(=O)NCc3ccccc3)nc(=O)n2c1	x	n	n	96.9	n	n	n	33.2	n
CN1N=C(N)c2cn(C3OC(COP(=O)(O)O)C(O)C3O)c3ncnc1c23 (stereo not drawn)	x	x	x	89	x	x	86	63	71
CCc1cc2c(-c3ccccc3)cc(=O)oc2cc1OCC(=O)NCC1CCC(C(=O)O)CC1 (stereo not drawn)	x	n	n	n	n	n	x	x	x
COc1ccc(NC(=O)COC(=O)C2CC(=O)N(CCc3ccc(OC)c(OC)c3)C2)cc1Cl (stereo not drawn)	x	n	n	n	n	n	x	x	x
CCc1ccc(C(CNC(=O)c2ccc3c(=O)n(-c4ccccc4F)c(=S)[nH]c3c2)N(C)C)cc1 (stereo not drawn)	n	n	n	58.6	n	n	n	n	n
CCOC(=O)c1cc(CC)sc1NC(=O)c1cc(OCC)c(OCC)c(OCC)c1	n	n	n	99	n	n	n	n	n
COc1cc(/C=N/NC(=O)c2cc(-c3ccccc3)nc3ccccc23)ccc1O	x	n	n	59	n	n	n	n	n
CCc1cc2c(SCC(=O)NC3CC3)ncnc2s1	x	n	n	n	n	n	x	x	x
CCOc1ccc2oc(C(=O)NC(C)(C)CC)c(C)c2c1	n	n	n	n	n	n	x	x	x
O=C(Nc1cc(NC(=O)c2ccccc2F)ccc1Cl)c1ccccc1	x	n	n	x	n	n	x	x	x
CCN(CC)CCNC(=O)c1ccc(NC(=O)c2cccc(S(=O)(=O)N3CCCCCC3)c2)cc1	x	x	x	n	x	x	n	n	n
COc1ccc(-c2noc(CSc3nnc(Cc4ccccc4)n3-c3ccc(Cl)cc3)n2)cc1	n	n	n	n	n	n	x	x	x
Cc1nn(Cc2noc(C(=O)NCc3ccc4c(c3)OCO4)n2)c(C)c1Br	x	n	n	n	n	n	x	x	x
Cc1ccc(-n2ccn(CC(=O)NCCc3ccccc3)c(=O)c2=O)cc1C	x	n	n	n	n	n	x	x	x
SMILES	CHOP inhibitor	697 NFkB inh	Jurkat NFkB inh	Gli-Sufu antag	CHOP UPR activ	UPR XBP1 act	Gli antag conf	Gli cytotox	Wnt3a cs
COC(=O)NCC(c1ccco1)N1CCN(c2ccc(F)cc2)CC1 (stereo not drawn)	n	n	n	n	n	n	n	n	n
COc1ccc([C@H]2CC(=O)C=C(c3ccnc4ccc(Cl)cc34)C2)cc1	x	n	n	74	n	n	68	n	38
Cc1ccc(OCCCCNC(C)c2ccccc2)c(C)c1 (stereo not drawn)	x	n	n	n	n	n	x	x	x
Cc1oc(-c2cccc(Cl)c2)nc1CN1CCC(C(=O)N2CCN(c3ccccc3F)CC2)CC1	n	n	n	84	n	n	n	n	n
Cc1ccc(C)c(N2CN(Cc3cccnc3)CNC2=S)c1	n	n	n	n	n	n	x	x	x
Cc1ccc(-c2nc3c(Cl)cc(Cl)cc3c(=O)n2O)cc1	x	n	n	n	n	n	x	x	x
COc1ccc2c(c1)CCCC21SC(NC(C)=O)=NN1C(C)=O (stereo not drawn)	n	n	n	n	n	n	n	n	n
Cc1cccc(-c2nc(CSCC(=O)NCc3cccs3)c(C)o2)c1	n	n	n	55.0	n	n	n	n	n
CCn1c(C)c(C)c2cc(C(=O)NCCN3CCOCC3)ccc21	x	n	n	58	n	n	n	n	n
CN1/C(=C\C(=O)c2cccs2)C(C)(C)c2ccccc21	n	n	n	n	n	n	x	x	x
O=C(Nc1ccc(F)cc1F)c1cccc(C(=O)Nc2ccc(F)cc2F)n1	x	n	n	n	n	n	x	x	x
CCCOc1ccc(Br)cc1CSC(=N)N	n	n	n	61	n	n	56	27	n
CN(C(=O)CSc1ncnc2sccc12)C1CCCCC1	x	n	n	n	n	n	x	x	x
Cc1ccc(/C=C/c2nnc(-c3cccc(C)c3)o2)cc1	n	n	n	n	n	n	x	x	x
Cc1cc(C(=O)O)cc(S(=O)(=O)Nc2c(C)nn(C)c2C)c1C	x	n	n	n	n	n	x	x	x
CCOC(=O)C(=CNc1cc(Cl)c(-c2ccco2)c(Cl)c1)C(=O)OCC	n	n	n	60	n	n	n	n	n
CN(C(=O)c1ccc(NC(=O)Cc2cccc(NC(=O)C3CCCN(C(=O)C4CCC4)C3)c2)cc1)C1CCCC1 (stereo not drawn)	x	n	n	57.2	n	n	n	n	n
CCOC(=O)c1c(CC(C)C)csc1NC(=O)COC(=O)c1cc(OC)c(OC)cc1[N+](=O)[O-]	n	n	n	56	n	n	n	n	n
O=C(Nc1nnc(-c2ccco2)o1)c1ccc2ccccc2c1	n	n	n	97	n	n	n	n	n
O=C(Nc1ccc(S(=O)(=O)Nc2ncccn2)cc1)C1=COCCO1	x	n	n	n	n	n	x	x	x
Cc1csc(NC(=O)COc2ccc3c(c2)CCC3)n1	x	n	n	n	n	n	x	x	x
COC(=O)c1cc(S(=O)(=O)NCCCN2CCCC2=O)cn1C	x	n	n	n	n	n	x	x	x
C[C@@]12C(=O)N(CCc3c[nH]c4ccccc34)CC(=O)N1[C@H]1c3ccccc3OC[C@@H]1[C@@H]2c1ccccc1	x	n	n	n	n	n	x	x	x
O=C(c1cc2n(n1)C(C(F)(F)F)CC(c1ccc(Cl)cc1)N2)N1CCCC1 (stereo not drawn)	n	n	n	57	n	n	n	n	n
